Results reported in ChEMBL document CHEMBL4028809, “Dual-tail approach to discovery of novel carbonic anhydrase IX inhibitors by simultaneously matching the hydrophobic and hydrophilic halves of the active site” (Eur J Med Chem, 2017).
Active and inactive are the calls of the source. The rule behind the calls is not given here.

Assays:
[1] = molecular target: Carbonic anhydrase 2 (Homo sapiens, UniProt P00918); experiment: Inhibition of recombinant human carbonic anhydrase 2 using 4-nitrophenylacetate as substrate pretreated for 15 mins prior to test by spectrophotometric method
[2] = molecular target: Carbonic anhydrase 9 (Homo sapiens, UniProt Q16790); experiment: Inhibition of recombinant human carbonic anhydrase 9 using 4-nitrophenylacetate as substrate pretreated for 15 mins prior to test by spectrophotometric method
[3] = tested on: HT-29; experiment: Cytotoxicity against human HT-29 cells assessed as cell viability at 100 uM after 72 hrs under normoxic condition by MTT assay relative to control; type: functional; conditions: for viability at 100 µM: HT-29, 72 h, read-out: Activity
Method in brief: (§1)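 HT-29 or MDA-MB-231 cells seeded at 5 × 10^4 per well and stabilized 24 h at 37 °C, then exposed to a single 0.1 mM dose for 72 h, in hypoxia (0.5% O2, 5% CO2, balance N2, modular chamber) or normoxia (20% O2, 5% CO2). MTT at 5 mg/mL added for 4 h; formazan dissolved in DMSO; absorbance read at 540 nm.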

[4] = tested on: HT-29; experiment: Cytotoxicity against human HT-29 cells assessed as cell viability at 100 uM after 72 hrs under hypoxic condition condition by MTT assay relative to control; type: functional; conditions: for viability at 100 µM: HT-29, 72 h, read-out: Activity; method in brief: as §1
[5] = tested on: MDA-MB-231; experiment: Cytotoxicity against human MDA-MB-231 cells assessed as cell viability at 100 uM after 72 hrs under hypoxic condition by MTT assay; type: functional; conditions: for viability at 100 µM: MDA-MB-231, 72 h, read-out: Activity; method in brief: as §1
[6] = tested on: MDA-MB-231; experiment: Cytotoxicity against human MDA-MB-231 cells assessed as cell viability at 100 uM after 72 hrs under normoxic condition by MTT assay; type: functional; conditions: for viability at 100 µM: MDA-MB-231, 72 h, read-out: Activity; method in brief: as §1

SMILES	IC50 [1] [nM]	IC50 [2] [nM]	viability at 100 µM [3] [%]	viability at 100 µM [4] [%]	viability at 100 µM [5] [%]	viability at 100 µM [6] [%]	Activity [3]	Activity [4]	Activity [5]	Activity [6]
COc1ccc(/C=C/C(=O)O)cc1 [4-METHOXYCINNAMIC ACID]	760000	850000								
COc1cccc(/C=C/C(=O)N[C@@H]2[C@@H](O)[C@H](O)[C@@H](CO)O[C@H]2NC(=S)Nc2ccc(S(N)(=O)=O)cc2)c1OC		33	73 to 79	63 to 77	69.5 to 79.9	89 to 99				
CC(=O)Nc1nnc(S(N)(=O)=O)s1							inactive	inactive	inactive	inactive
COc1ccc(/C=C/C(=O)N[C@H]2[C@H](OC)O[C@H](CO)[C@@H](O)[C@@H]2O)cc1		20000								
COc1ccc(/C=C/C(=O)N[C@@H]2[C@@H](O)[C@H](O)[C@@H](CO)O[C@H]2NC(=S)Nc2ccc(S(N)(=O)=O)cc2)c(OC)c1		7					inactive	inactive	inactive	inactive
COc1ccc(/C=C/C(=O)N[C@@H]2[C@@H](O)[C@H](O)[C@@H](CO)O[C@H]2NC(=S)Nc2ccc(S(N)(=O)=O)cc2)cc1		152	73 to 79	63 to 77	69.5 to 79.9	89 to 99				
COc1ccccc1/C=C/C(=O)N[C@@H]1[C@@H](O)[C@H](O)[C@@H](CO)O[C@H]1NC(=S)Nc1ccc(S(N)(=O)=O)cc1		60	73 to 79	63 to 77	69.5 to 79.9	89 to 99				
COc1cccc(/C=C/C(=O)N[C@@H]2[C@@H](O)[C@H](O)[C@@H](CO)O[C@H]2NC(=S)Nc2ccc(S(N)(=O)=O)cc2)c1		95	73 to 79	63 to 77	69.5 to 79.9	89 to 99				
COc1cc(/C=C/C(=O)N[C@@H]2[C@@H](O)[C@H](O)[C@@H](CO)O[C@H]2NC(=S)Nc2ccc(S(N)(=O)=O)cc2)cc(OC)c1OC		46	73 to 79	63 to 77	69.5 to 79.9	89 to 99				
COc1cc(OC)c(OC)cc1/C=C/C(=O)N[C@@H]1[C@@H](O)[C@H](O)[C@@H](CO)O[C@H]1NC(=S)Nc1ccc(S(N)(=O)=O)cc1		37	73 to 79	63 to 77	69.5 to 79.9	89 to 99				
N[C@@H]1[C@@H](O)[C@H](O)[C@@H](CO)O[C@H]1NC(=S)Nc1ccc(S(N)(=O)=O)cc1	203	667								
